We go through 22 compounds from ChEMBL document CHEMBL1132711 (J Med Chem, 1999).

pEC50, pIC50, pKi: −log10 of the molar value.

Assay [1] concerns the target T1, Progesterone receptor (Homo sapiens) (UniProt P06401).
T1 sequence (whole entry): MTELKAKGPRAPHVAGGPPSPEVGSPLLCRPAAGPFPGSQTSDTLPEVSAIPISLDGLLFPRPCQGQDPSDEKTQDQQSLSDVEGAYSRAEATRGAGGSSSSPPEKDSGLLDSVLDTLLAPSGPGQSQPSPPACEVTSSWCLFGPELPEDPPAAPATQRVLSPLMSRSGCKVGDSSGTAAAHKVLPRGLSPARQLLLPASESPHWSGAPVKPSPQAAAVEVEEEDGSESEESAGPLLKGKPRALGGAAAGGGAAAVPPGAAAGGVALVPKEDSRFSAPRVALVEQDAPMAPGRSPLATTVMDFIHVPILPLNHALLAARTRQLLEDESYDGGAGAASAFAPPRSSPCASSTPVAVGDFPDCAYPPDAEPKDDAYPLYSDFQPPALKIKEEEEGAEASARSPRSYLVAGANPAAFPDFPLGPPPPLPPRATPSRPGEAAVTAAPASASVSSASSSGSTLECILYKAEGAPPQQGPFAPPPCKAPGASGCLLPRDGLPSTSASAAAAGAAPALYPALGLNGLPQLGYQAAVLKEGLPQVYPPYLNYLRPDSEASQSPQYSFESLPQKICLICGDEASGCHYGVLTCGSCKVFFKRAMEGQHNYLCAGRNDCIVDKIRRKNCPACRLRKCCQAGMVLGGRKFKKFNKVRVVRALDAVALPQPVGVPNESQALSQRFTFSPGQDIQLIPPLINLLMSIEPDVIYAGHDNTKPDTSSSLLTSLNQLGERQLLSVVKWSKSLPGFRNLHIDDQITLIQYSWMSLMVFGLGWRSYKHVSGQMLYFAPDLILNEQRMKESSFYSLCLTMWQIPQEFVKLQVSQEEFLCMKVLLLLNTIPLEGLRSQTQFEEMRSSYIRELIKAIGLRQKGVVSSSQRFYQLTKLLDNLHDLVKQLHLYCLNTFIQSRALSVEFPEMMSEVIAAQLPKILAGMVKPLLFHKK
The assay can be described thus: (§1) Agonistic activity by cotransfection assay against human Progesterone receptor in T47D cells. It counts as functional, cell-based. Summed up: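 T47D human breast cancer cells (high endogenous hPR) incubated with test compound in 96-well format; alkaline phosphatase expression measured by absorbance. […] EC50 from full dose–response curves; mean of at least three separate experiments in triplicate, or single experiment where no error given.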

Assay [2] concerns the target T2, Progesterone receptor (Homo sapiens, UniProt P06401).
T2 sequence (P06401 whole entry): T1 sequence (whole entry)
In words: (§2) Compound was tested for agonistic activity by cotransfection assay against human Progesterone receptor in CV-1 cells. It counts as functional, cell-based.

Assay [3] addresses T2, Progesterone receptor. Described as §1. It counts as functional, cell-based.
Assay [4] addresses T1, Progesterone receptor (Homo sapiens). The description is as §2. It counts as functional, cell-based.
In assay [5] the target is T2, Progesterone receptor. The assay can be described thus: Compound was evaluated for its binding affinity against baculovirus expressed Progesterone receptor.
Assay [6] addresses T3, Androgen receptor (Homo sapiens, UniProt P10275).
T3 sequence (P10275 whole entry): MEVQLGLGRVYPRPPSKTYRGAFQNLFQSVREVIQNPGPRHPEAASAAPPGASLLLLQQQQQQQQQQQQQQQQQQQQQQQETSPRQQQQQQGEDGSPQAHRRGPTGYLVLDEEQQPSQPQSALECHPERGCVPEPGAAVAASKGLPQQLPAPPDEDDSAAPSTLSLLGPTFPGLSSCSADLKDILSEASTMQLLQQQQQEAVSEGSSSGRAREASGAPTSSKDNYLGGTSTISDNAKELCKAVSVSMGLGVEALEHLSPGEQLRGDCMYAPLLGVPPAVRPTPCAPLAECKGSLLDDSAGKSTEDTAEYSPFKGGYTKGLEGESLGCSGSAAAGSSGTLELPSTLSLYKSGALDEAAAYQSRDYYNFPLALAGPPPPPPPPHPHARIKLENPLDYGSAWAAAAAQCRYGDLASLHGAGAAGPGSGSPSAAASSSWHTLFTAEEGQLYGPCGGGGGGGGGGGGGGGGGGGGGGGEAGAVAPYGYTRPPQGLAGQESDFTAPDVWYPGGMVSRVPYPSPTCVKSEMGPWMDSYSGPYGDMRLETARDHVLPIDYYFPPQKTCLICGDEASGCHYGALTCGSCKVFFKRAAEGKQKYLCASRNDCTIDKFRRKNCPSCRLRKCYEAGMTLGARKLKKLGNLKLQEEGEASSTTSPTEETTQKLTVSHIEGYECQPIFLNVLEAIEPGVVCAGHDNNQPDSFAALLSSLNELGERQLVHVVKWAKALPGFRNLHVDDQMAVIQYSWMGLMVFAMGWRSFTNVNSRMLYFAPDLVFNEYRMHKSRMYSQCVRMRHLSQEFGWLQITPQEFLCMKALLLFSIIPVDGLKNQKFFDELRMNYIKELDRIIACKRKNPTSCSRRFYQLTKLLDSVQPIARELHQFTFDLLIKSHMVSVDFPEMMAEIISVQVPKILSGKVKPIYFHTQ

Assay [7] addresses T4, Glucocorticoid receptor (Homo sapiens, UniProt P04150).
T4 sequence (P04150 whole entry): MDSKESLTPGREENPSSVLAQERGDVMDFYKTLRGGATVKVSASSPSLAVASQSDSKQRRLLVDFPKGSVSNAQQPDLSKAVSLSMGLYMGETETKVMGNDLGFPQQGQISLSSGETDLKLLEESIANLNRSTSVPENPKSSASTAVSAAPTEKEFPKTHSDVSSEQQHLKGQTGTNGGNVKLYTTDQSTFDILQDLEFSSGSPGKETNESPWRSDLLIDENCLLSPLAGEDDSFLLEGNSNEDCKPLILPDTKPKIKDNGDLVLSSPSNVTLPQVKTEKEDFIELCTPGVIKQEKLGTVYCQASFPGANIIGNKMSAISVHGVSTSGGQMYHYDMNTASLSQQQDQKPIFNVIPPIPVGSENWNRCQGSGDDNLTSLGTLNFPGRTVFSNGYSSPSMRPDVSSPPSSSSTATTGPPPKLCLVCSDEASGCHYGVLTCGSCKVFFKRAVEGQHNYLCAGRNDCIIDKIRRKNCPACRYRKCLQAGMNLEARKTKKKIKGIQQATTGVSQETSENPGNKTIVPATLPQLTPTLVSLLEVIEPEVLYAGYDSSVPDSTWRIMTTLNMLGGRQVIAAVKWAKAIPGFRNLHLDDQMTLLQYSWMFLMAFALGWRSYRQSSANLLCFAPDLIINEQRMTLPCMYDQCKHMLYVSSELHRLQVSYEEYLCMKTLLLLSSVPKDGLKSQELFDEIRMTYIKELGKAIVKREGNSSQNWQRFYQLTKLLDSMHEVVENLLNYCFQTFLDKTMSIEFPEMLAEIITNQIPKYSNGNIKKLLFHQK

Assay [8] has as its target T1, Progesterone receptor (Homo sapiens). In words: (§3) Antagonistic activity by cotransfection assay against human Progesterone receptor in CV-1 cells. The assay is classed as functional, cell-based.
Assay [9] concerns the target T2, Progesterone receptor. The assay is described as §3. The assay is classed as functional, cell-based.

In the case of `CC(=O)O[C@]1(C(C)=O)CC[C@H]2[C@@H]3C[C@H](C)C4=CC(=O)CC[C@]4(C)[C@H]3CC[C@@]21C`, in [1], the Efficacy amounted to 90%.
Regarding `C[C@H]1C(=O)C(C)(C)Nc2ccc3c(c21)[C@H](c1cccc(F)c1)Oc1ccccc1-3`, the pEC50 in assay [2] was 8.06; in assay [3], 7.59. For the same compound, the Efficacy in assay [4] was determined as 114%; in [1], 107%. Further, the values for the pKi in [5], in assay [6] and in assay [7] were 7.55, 6.30 and 6.06, respectively.
`C[C@@H]1C(=O)C(C)(C)Nc2ccc3c(c21)[C@H](c1ccc(Cl)cc1)Oc1ccccc1-3`: the results for the Efficacy in assay [4] and in [1] were 122% and 97%, respectively. In addition, the values for the pKi in [6] and in [7] were 5.93 and 6.48, respectively.
Regarding `C[C@@H]1C(=O)C(C)(C)Nc2ccc3c(c21)[C@H](c1ccccc1)Oc1ccccc1-3`, the pEC50 in [2] was 8.00; in [3] it was 7.63. Besides, the Efficacy in assay [4] and in [1] was 92% in each case. Also, the figures for the pKi in assay [5], in assay [6] and in assay [7] were 8.18, 6.14 and 6.60, respectively.
`C=C1CC(C)(C)Nc2ccc3c(c21)C(c1ccc(Cl)cc1)Oc1ccccc1-3` (configuration not stated) had a pEC50 in assay [2] of 6.91. The Efficacy in [4] came out at 30%; in assay [8] it was 81%. The pIC50 in assay [9] was 5.76.
Consider `C[C@H]1CC(C)(C)Nc2ccc3c(c21)[C@H](c1ccc(Cl)cc1)Oc1ccccc1-3`, for which, in assay [2], the pEC50 was 7.41. The Efficacy in [4] worked out at 39%. The negative logarithm of the Ki (pKi) in assay [5] was 8.00.
As for `CC1=CC(C)(C)Nc2ccc3c(c21)/C(=C/c1cccc(F)c1)Oc1ccccc1-3`, in assay [3], the pEC50 was 7.29. Besides, in assay [1], the Efficacy was 55%.
As for `CC1C(=O)C(C)(C)Nc2ccc3c(c21)/C(=C/c1ccccc1)Oc1ccccc1-3` (configuration not stated), the pEC50 in [2] was 7.77; in assay [3] it was 7.74. Moreover, the Efficacy came out at 133% in [4] and 93% in assay [1]. Moreover, the pKi in [5] is 8.31; in [6], 5.92; in assay [7] it was 6.17.
In assay [2], `CC1CC(C)(C)Nc2ccc3c(c21)/C(=C/c1cccc(F)c1)Oc1ccccc1-3` (configuration not stated) showed a pEC50 of 7.33. The Efficacy in assay [4] came out at 114%. In assay [5], this compound had a negative logarithm of the Ki (pKi) of 8.20.
`CC1=CC(C)(C)Nc2ccc3c(c21)C(c1cccc(Cl)c1)Oc1ccc(F)cc1-3` (configuration not stated) gave a pEC50 in assay [3] of 7.57. Besides, the Efficacy in assay [1] was 47%.
Regarding `C[C@@H]1C(=O)C(C)(C)Nc2ccc3c(c21)[C@H](c1cccc(C(F)(F)F)c1)Oc1ccccc1-3`, the negative-log EC50 (pEC50) is 7.85 in assay [2] and 7.43 in [3]. Also, the Efficacy was 93% in [4] and 85% in assay [1]. Also, the pKi in [5] was 7.78; in assay [6] it was 5.96; in assay [7], 6.59.
As for `C[C@H]1C(=O)C(C)(C)Nc2ccc3c(c21)[C@H](c1cccc(C(F)(F)F)c1)Oc1ccccc1-3`, the values for the pEC50 in assay [2] and in assay [3] were 7.80 and 7.20, respectively. Also, the values for the Efficacy in assay [4] and in [1] were 66% and 103%, respectively. The values for the pKi in assay [5], in assay [6] and in assay [7] were 6.91, 6.09 and 6.60, respectively.
Take `C[C@H]1C(=O)C(C)(C)Nc2ccc3c(c21)[C@H](c1ccccc1)Oc1ccccc1-3`: the results for the pEC50 in assay [2] and in [3] were 8.05 and 7.46, respectively. Besides, the Efficacy turned out to be 103% in [4] and 102% in assay [1]. Besides, the pKi was 7.54 in assay [5], 5.97 in assay [6] and 6.04 in assay [7].
In assay [8], `CC1(C)CC(=O)c2c(ccc3c2C(c2ccc(Cl)cc2)Oc2ccccc2-3)N1` (configuration not stated) displayed an Efficacy of 84%. This compound also had a pKi in assay [5] of 7.61. Also, the pIC50 in assay [9] is 6.42.
Take `CC1(C)Nc2ccc3c(c2C(C)(C)C1=O)C(c1ccc(Cl)cc1)Oc1ccccc1-3` (configuration not stated): the pEC50 in [2] was 8.01. In addition, the Efficacy in assay [4] turned out to be 36%. This compound showed a pKi in assay [5] of 8.28.
On to `C[C@H]1C(=O)C(C)(C)Nc2ccc3c(c21)[C@H](c1ccc(Cl)cc1)Oc1ccccc1-3`, for which the figures for the Efficacy in assay [4] and in assay [1] were 102% and 107%, respectively. In addition, the results for the negative logarithm of the Ki (pKi) in assay [6] and in [7] were 6.16 and 6.04, respectively.
As to `C[C@H]1c2c(ccc3c2[C@H](c2ccc(Cl)cc2)Oc2ccccc2-3)NC(C)(C)[C@@H]1O`, the Efficacy in assay [8] was 91%. The pKi in [5] is < 6.30. This compound gave a negative logarithm of the IC50 (pIC50) in assay [9] of 6.34.
With `C[C@@H]1CC(C)(C)Nc2ccc3c(c21)[C@H](c1ccc(Cl)cc1)Oc1ccccc1-3`, in assay [2], the pEC50 is 7.32. In addition, the Efficacy is 58% in assay [4] and 56% in [8]. Further, the pKi in [5] is 7.04. In addition, in [9], the pIC50 is 5.51.
For the compound `C[C@@H]1C(=O)C(C)(C)Nc2ccc3c(c21)[C@H](c1cccc(F)c1)Oc1ccccc1-3`, the negative-log EC50 (pEC50) in assay [2] is 8.20; in [3], 7.83. Further, the values for the Efficacy in [4] and in assay [1] were 106% and 96%, respectively. For the same compound, the pKi in [5] is 8.59; in assay [6], 6.21; in assay [7] it was 6.71.
Turning to `CC1C(=O)C(C)(C)Nc2ccc3c(c21)/C(=C/c1cccc(F)c1)Oc1ccccc1-3` (configuration not stated), the pEC50 is 8.06 in assay [2] and 7.60 in assay [3]. Moreover, the Efficacy in assay [4] is 155%; in assay [1], 83%. The values for the negative logarithm of the Ki (pKi) in assay [5], in assay [6] and in [7] were 8.46, 6.25 and 5.33, respectively.
`CC1=CC(C)(C)Nc2ccc3c(c21)C(C)Oc1ccc(Cl)cc1-3` (configuration not stated): in assay [1], the Efficacy is 42%.
In assay [8], `C[C@@H]1c2c(ccc3c2[C@H](c2ccc(Cl)cc2)Oc2ccccc2-3)NC(C)(C)[C@H]1O` yielded an Efficacy of 69%. In assay [5], the negative logarithm of the Ki (pKi) was < 6.30. For the same compound, the negative-log IC50 (pIC50) in [9] is 5.49.
